Results as given in ChEMBL document CHEMBL1138262, “Discovery of small molecule CXCR4 antagonists” (J Med Chem, 2007).
Where a SMILES comes first, the peptide text is derived from it. Bridges are numbered along the chain shown (N, C = ends). [ ]: non-standard residue; d: D form. 2Nal = N[C@@H](Cc1ccc2ccccc2c1)C(=O)O; Cit = NC(=O)NCCC[C@H](N)C(=O)O

Assays:
[1] = biological target: T1, C-X-C chemokine receptor type 4 (Homo sapiens, UniProt P61073); assay: Displacement of biotinylated TN14003 from CXCR4 in MDA-MB-231 cells; assay type: cell-based
T1 sequence (P61073 whole entry): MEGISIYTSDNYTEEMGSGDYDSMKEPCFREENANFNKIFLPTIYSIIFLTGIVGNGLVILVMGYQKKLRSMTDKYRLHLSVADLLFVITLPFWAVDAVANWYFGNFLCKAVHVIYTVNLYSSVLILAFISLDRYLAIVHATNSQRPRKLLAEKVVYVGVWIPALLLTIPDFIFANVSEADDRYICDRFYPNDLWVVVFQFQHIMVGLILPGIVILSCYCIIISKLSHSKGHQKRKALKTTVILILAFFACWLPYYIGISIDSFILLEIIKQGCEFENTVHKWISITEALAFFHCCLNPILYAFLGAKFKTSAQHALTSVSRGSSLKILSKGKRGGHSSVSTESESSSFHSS
Method in brief: (§1)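 MDA-MB-231 cells (2 × 10^4) seeded 2 days before. Exposed to compound at 1, 10, 100 or 1000 nM for 10 min at room temperature, then fixed in ice-cold 4% paraformaldehyde. After rehydration in PBS and avidin/biotin blocking, incubated 45 min at room temperature with 0.05 µg/mL biotinylated TN14003, then streptavidin-rhodamine 30 min. Residual binding assessed by fluorescence microscopy.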

[2] = biological target: T1, C-X-C chemokine receptor type 4; assay: Inhibition of CXCR4 in MDA-MB-231 cells; assay type: cell-based; method in brief: as §1
MDA-MB-231 [3] = assay: Cytotoxicity against MDA-MB-231 cells; assay type: functional; settings: Homo sapiens
[4] = Selectivity index, ratio of IC50 for CXCR4 to CC50 for MDA-MB-231 cells; assay type: functional, Homo sapiens
[5] = biological target: T1, C-X-C chemokine receptor type 4; assay: Antagonist activity at CXCR4 in human U87 cells assessed as inhibition of SDF1-induced modulation of cAMP production by TR-FRET assay; assay type: functional, cell-based; settings: U-87MG ATCC
Method in brief: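 U87 glioma cells overexpressing CD4 and CXCR4 (U87CD4CXCR4), seeded 2500 cells/well in 2% FBS 48 h before test. Cells pretreated with compound at various concentrations for 15 min at room temperature, then challenged with 150 ng/mL SDF-1. SDF-1-driven cAMP reduction measured by TR-FRET LANCE cAMP kit as Gi function readout.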

MDA-MB-231 [6] = assay: Inhibition of SDF1-mediated invasion of human MDA-MB-231 cells; assay type: functional, cell-based
Method in brief: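 Matrigel invasion chamber; MDA-MB-231 cells mixed with compound before seeding in top chamber, 200 ng/mL SDF-1α in bottom chamber as chemoattractant. Incubated 22 h in humidified incubator. Non-invading cells swabbed off the top. Invaded cells on the underside fixed in methanol, stained with H&E and counted to give invasion rate.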

Compound | EC [1] [nM] | also measured
O=[N+]([O-])c1cccc(NCc2ccc(CNc3cccc([N+](=O)[O-])c3)cc2)c1 | 1 | –
c1ccc(NCc2cc(CNc3ccccc3)cc(CNc3ccccc3)c2)cc1 | > 1000 | –
Fc1ccccc1NCc1ccc(CNc2ccccc2F)cc1 | 1 | –
c1ccc(-c2nc(-c3ccc(-c4nc(-c5ccccc5)c(-c5ccccc5)[nH]4)cc3)[nH]c2-c2ccccc2)cc1 | > 1000 | –
Oc1cc(CN2CCOCC2)c(O)cc1CN1CCOCC1 | > 1000 | –
C[N+](C)(C)Cc1ccc(C[N+](C)(C)C)cc1 | > 1000 | –
COc1ccccc1NCc1ccc(CNc2ccccc2OC)cc1 | 10 | –
FC(F)(F)c1cccc(NCc2ccc(CNc3cccc(C(F)(F)F)c3)cc2)c1 | 1000 | –
N=C(N)NCCC[C@H](NC(=O)[C@@H]1CSSC[C@H](NC(=O)[C@H](Cc2ccc3ccccc3c2)NC(=O)[C@H](CCCNC(=N)N)NC(=O)[C@@H](N)CCCNC(=N)N)C(=O)N[C@@H](Cc2ccc(O)cc2)C(=O)N[C@@H](CCCNC(N)=O)C(=O)N[C@@H](CCCCN)C(=O)N[C@H](CCCCN)C(=O)N2CCC[C@H]2C(=O)N[C@@H](Cc2ccc(O)cc2)C(=O)N[C@@H](CCCNC(=N)N)C(=O)N[C@@H](CCCNC(N)=O)C(=O)N1)C(N)=O (H-RR[2Nal]CY[Cit]K[dK]PYR[Cit]CR-NH2; disulfide 4-13) | – | IC50 [2]: 0.6 nM; CC50 (MDA-MB-231 [3]): 410 µM; Ratio [4]: 680000
Cc1cc(CN)c(C)cc1CN | > 1000 | –
c1ccc(CNCc2ccc(CNCc3ccccc3)cc2)cc1 | 80 | –
N=C(N)N/N=C/c1ccc(/C=N/NC(=N)N)cc1 | 100 | –
c1ccc(NCc2ccc(CNc3ccccn3)cc2)nc1 | – | EC50 [1]: 1 nM; EC50 ([1]; read-out: EC50): 0.3 nM; Activity [5]: Dose-dependent effect; EC50 (MDA-MB-231 [6]): 5.2 nM
O=[N+]([O-])c1ccc(NCc2ccc(CNc3ccc([N+](=O)[O-])cc3)cc2)cc1 | 1000 | –
CC(Nc1ccccc1)c1ccc(C(C)Nc2ccccc2)cc1 (stereo not given) | 50 | –
CN(Cc1ccc(CN(C)c2ccccc2)cc1)c1ccccc1 | 100 | –
c1ccc(CNc2ccccc2)cc1 | > 1000 | –
c1ccc(NCCNCc2ccc(CNCCNc3ccccc3)cc2)cc1 | > 1000 | –
c1ccc(NCc2c3ccccc3c(CNc3ccccc3)c3ccccc23)cc1 | 100 | –
Cc1c(C)c(CN)c(C)c(C)c1CN | > 1000 | –

Second part, led by results:

EC [1] [nM] | Compound | also measured
100 | c1ccc(NCc2ccccc2CNc2ccccc2)cc1 | –
> 1000 | c1cc(CNC2=NCCN2)ccc1CNC1=NCCN1 | –
> 1000 | N=C(N)c1ccc(C(=N)N)cc1 | –
> 1000 | N=C(N)Nc1ccc(NC(=N)N)cc1 | –
10 | Cc1c(C)c(CNc2ccccc2)c(C)c(C)c1CNc1ccccc1 | –
> 1000 | CN(C)CCNCc1ccc(CNCCN(C)C)cc1 | –
10 | c1ccc(NCc2ccc(CNc3ccccc3)cc2)cc1 | –
> 1000 | N=C(N)c1ccc(CN)cc1 | –
100 | Fc1cccc(NCc2ccc(CNc3cccc(F)c3)cc2)c1 | –
10 | Cc1ccc(NCc2ccc(CNc3ccc(C)cc3)cc2)cc1 | –
1000 | N#Cc1ccc(NCc2ccc(CNc3ccc(C#N)cc3)cc2)cc1 | –
25 | COc1ccc(NCc2ccc(CNc3ccc(OC)cc3)cc2)cc1 | –
1000 | COc1cccc(NC(=O)c2ccc(C(=O)Nc3cccc(OC)c3)cc2)c1 | –
> 1000 | C(=N\NC1=NCCN1)/c1ccc(/C=N/NC2=NCCN2)cc1 | –
100 | c1ccc(NCc2ccc(CNc3ccccc3)c3ccccc23)cc1 | –
> 1000 | c1ccc(NC[C@H]2CC[C@H](CNc3ccccc3)CC2)cc1 | –
> 1000 | CN(C)Cc1ccc(CN(C)C)cc1 | –
10 | c1ccc(NCc2cccc(CNc3ccccc3)c2)cc1 | –
200 | Cc1cc(CNc2ccccc2)c(C)cc1CNc1ccccc1 | –
20 | CCc1ccc(NCc2ccc(CNc3ccc(CC)cc3)cc2)cc1 | –
> 1000 | N=C(N)NCc1ccc(CNC(=N)N)cc1 | –
1000 | Fc1ccc(NCc2ccc(CNc3ccc(F)cc3)cc2)cc1 | –
> 1000 | NC(=O)c1ccc(C(N)=O)cc1 | –
1 | COc1cccc(NCc2ccc(CNc3cccc(OC)c3)cc2)c1 | –
> 1000 | NCc1ccc(CN)cc1 | –
